# Measured values gathered from unrelated publications.
# Each line is one published result; the experiments were not run side by side.
# MMP1: Interstitial collagenase (MMP1, Homo sapiens, UniProt P03956)
# EEF2K: Eukaryotic elongation factor 2 kinase (EEF2K, Homo sapiens, UniProt O00418)
# CASP9: Caspase-9 (CASP9, Homo sapiens, UniProt P55211)
# USP7: Ubiquitin carboxyl-terminal hydrolase 7 (USP7, Homo sapiens, UniProt Q93009)
SMILES,target,assay,conditions,inhibition
c1ccc(C(NCCNC(c2ccccc2)c2ccccc2)c2ccccc2)cc1,MMP1,"enzyme activity, inhibitor",10 µM,-10%
C#Cc1n[nH]c2c(-c3cn([C@@H](C)c4ccccc4)c(=O)[nH]c3=O)cc(F)cc12,EEF2K,"enzyme activity, inhibitor",0.1 µM,2.3%
COC(=O)CC[C@H](NC(=O)[C@H](CC(C)C)NC(=O)OCc1ccccc1)C(=O)N[C@@H](Cc1cnc[nH]1)C(=O)N[C@@H](CC(=O)OC)C(=O)CF,CASP9,"enzyme activity, inhibitor",10 µM,86%
Cc1ncc(C)n2nc(/C=C/c3nc(N4CCCC4)cc(N4CCOCC4)n3)nc12,MMP1,"enzyme activity, inhibitor",10 µM,7%
O=C(Nc1cccnn1)N1CCN([C@@H]2CCOc3cc(C(F)(F)F)ccc32)CC1,CASP9,cell-free assay,20 µM,-4%
Cn1cc(-c2cccc(N3CCc4c(sc5c4CC(C)(C)C5)C3=O)c2CO)cc(Nc2ccncn2)c1=O,"Hepatocyte growth factor receptor (MET, Homo sapiens, UniProt P08581)","enzyme activity, inhibitor",1 µM,9%
CN(C)C(=O)COC(=O)Cc1ccc(OC(=O)c2ccc(NC(=N)N)cc2)cc1,USP7,"enzyme activity, inhibitor",10 µM,0%
Cn1cc(-c2cc(F)cc(N3CCn4c(cc5c4CCCC5)C3=O)c2CO)cc(Nc2ccc(N3CCN(C4COC4)CC3)cn2)c1=O,EEF2K,"enzyme activity, inhibitor",0.1 µM,4%
COc1ccc(S(=O)(=O)N(CC(=O)NO)CC(C)C)cc1,MMP1,"enzyme activity, inhibitor",1 µM,26%
CCN(CC)CCCC[C@H](NC(=O)[C@H](CC(C)C)NC(=O)[C@H](C)NC(=O)[C@H](Cc1ccccc1)NC(=O)c1ccc(C(C)(C)C)cc1)C(=O)N[C@@H](CO)C(=O)OC,"C-C chemokine receptor type 1 (CCR1, Homo sapiens, UniProt P32246)","ligand displacement, radioligand",10 µM,7%
C#Cc1n[nH]c2c(-c3cn(C(C)c4ccccn4)c(=O)[nH]c3=O)cc(F)cc12 (stereo not drawn),"TGF-beta receptor type-1 (TGFBR1, Homo sapiens, UniProt P36897)","enzyme activity, inhibitor",1 µM,25.2%
N=C(N)c1ccc2cc(OC(=O)c3ccc(N=C(N)N)cc3)ccc2c1,USP7,"enzyme activity, inhibitor",10 µM,0%
COc1cc(Nc2ncc(F)c(Nc3ccc4c(n3)NC(=O)C(C)(C)O4)n2)cc(OC)c1OC,"TRAF2 and NCK-interacting protein kinase (TNIK, Homo sapiens, UniProt Q9UKE5)",binding,10 µM,56%
CCOC(=O)c1ccc(OC(=O)CCCCCNC(=N)N)cc1,CASP9,"enzyme activity, inhibitor",10 µM,7%
COc1ccc(S(=O)(=O)N2CCCCC2)cc1C,"Corticotropin-releasing factor receptor 1 (CRHR1, Homo sapiens, UniProt P34998)","ligand displacement, radioligand",10 µM,< 30%
